“And” between values parts separate entries of the source, which are not always exact repeats. Identical values can stand only once. The source made the active and inactive calls. No cut-off for these calls is given here.
How the values were obtained:
Carbonic anhydrase 2 [1] = target: T1, Carbonic anhydrase 2 (Homo sapiens, UniProt P00918); test: Inhibition of human carbonic anhydrase II; settings: read-out: I50
In short: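 CA II was affinity-purified from human erythrocytes. CO2 hydration was assayed by pH stat in 0.02 M Tris chloride, pH 8.6, at 2 °C with CO2–air (5:95) bubbled at 150 mL/min. The 0.025 N NaOH volume needed to hold pH 8.3 over 3 min was recorded, with inhibitor added before enzyme. I50 was read from semilog plots of % inhibition versus log concentration.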

Oryctolagus cuniculus [2] = test: Ability to penetrate the albino rabbit eye and to inhibit the target enzyme in an homogenate of the iris-ciliary body at 1 hr postdosing, ex vivo when dosed in 0.5% aqueousi (hydroxymethyl) cellulose.; format: functional
In short: (§1)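 Albino rabbits received one 50 μL drop of test suspension topically; 1 h after dosing the iris-ciliary body was homogenized and its carbonic anhydrase activity measured ex vivo. Screening used 0.5%, with lower concentrations for some compounds. Reference suspensions were given as 0.1% in 0.5% aqueous (hydroxyethyl)cellulose.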

[3] = Ionization constant (pKa); format: physicochemical
In short: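 The half-neutralization point was found by titration with 0.5 N NaOH and 0.5 N HCl in 30% EtOH–H2O using a glass electrode.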

[4] = Partition coefficient (logD7.4); format: physicochemical; settings: octanol/water, pH 7.4
In short: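 Compound was equilibrated between 1-octanol and 0.1 ionic strength pH 7.4 phosphate buffer; each phase was quantified by UV spectrophotometry.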

Carbonic anhydrase 2 [5] = target: T1, Carbonic anhydrase 2; test: Compound was tested in vitro for binding affinity against human carbonic anhydrase II; (ki*10e-9)
In short: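 Fluorescence competition against dansylamide used purified human erythrocyte CA II (1×10^-7 M) and dansylamide (2×10^-6 M) in pH 7.4, 0.1 ionic strength phosphate buffer at 37 °C. Excitation was 280 nm and emission 460 nm, with stepwise addition of test compound in buffer.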

[6] = Solubility measured in water; format: physicochemical; settings: read-out: S
In short: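 Solubility was measured in water at 25 °C.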

Oryctolagus cuniculus [7] = species: Oryctolagus cuniculus; test: Maximum Intraocular pressure reduction in alpha-CT rabbits at the dose (as a 50 microL drop of suspension in 0.5% aqueous cellulose); format: functional
In short: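 α-Chymotrypsinized rabbits received a 50 μL topical drop of test suspension. IOP was read before dosing and at 0.5, 1, 2, 3, 4 and 5 h after. The value is the maximum fall from the pre-dose reading. Parallel control groups got a drop of 0.5% aqueous (hydroxyethyl)cellulose.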

[8] = Solubility (pH 7.4, 25 degree C); format: physicochemical; settings: buffer, read-out: S
Oryctolagus cuniculus [9] = test: Ability to penetrate the albino rabbit eye and to inhibit the target enzyme in an homogenate of the iris-ciliary body at 1 hr postdosing, ex vivo when dosed in 0.1% aqueousi (hydroxymethyl) cellulose.; format: functional; in short: as §1
[10] = Aqueous solubility (25 degree C); format: physicochemical; settings: read-out: S
[11] = Solubility measured pH 7.4 at 25 degree C; format: physicochemical; settings: buffer, read-out: S
Oryctolagus cuniculus [12] = test: Ability to penetrate the albino rabbit eye and to inhibit the target enzyme in an homogenate of the iris-ciliary body at 1 hr postdosing, ex vivo when dosed in 0.05% aqueousi (hydroxymethyl) cellulose.; format: functional; in short: as §1

SMILES	IC50 (Carbonic anhydrase 2 [1]) [nM]	Inhibition (Oryctolagus cuniculus [2])	Inhibition (Oryctolagus cuniculus [9]) [%]	also measured
Cl.NS(=O)(=O)c1cc(C(=O)c2ccc(CN3CCOCC3)cc2)cs1	3.7	73%		pKa [3]: 9.28; logD [4]: 1.18; Ki (Carbonic anhydrase 2 [5]): 3.32 nM; solubility [6]: 12100 µg/mL; Max IOP reduction (Oryctolagus cuniculus [7]): -2.2 mmHg; solubility [8]: 70 µg/mL
CC(C)CNCc1cccc(S(=O)(=O)c2csc(S(N)(=O)=O)c2)c1.Cl	12	84%		
Cl.NS(=O)(=O)c1cc(C(=O)c2ccc(CNCc3ccccc3)cc2)cs1	2.4	81%		
CC(C)CNCc1ccc(C(=O)c2csc(S(N)(=O)=O)c2)cc1.Cl	4.8	87%	77	Max IOP reduction (Oryctolagus cuniculus [7]): inactive
CN1CCN(Cc2ccccc2S(=O)(=O)c2csc(S(N)(=O)=O)c2)CC1.Cl	23	77%	65	pKa [3]: 8.8; logD [4]: 1.13; Max IOP reduction (Oryctolagus cuniculus [7]): -2.7 mmHg; solubility [10]: > 64000 µg/mL
CCC(C)NCc1cccc(S(=O)(=O)c2csc(S(N)(=O)=O)c2)c1.Cl (centres undefined)	26	72%		pKa [3]: 9.05; logD [4]: 0.477; Max IOP reduction (Oryctolagus cuniculus [7]): -2.3 mmHg; solubility [10]: 20000 µg/mL
CC(C)CNCc1ccccc1S(=O)(=O)c1csc(S(N)(=O)=O)c1.Cl	18	62%	47	Ki (Carbonic anhydrase 2 [5]): 21.1 nM
CCN(CC)Cc1cc(S(=O)(=O)c2csc(S(N)(=O)=O)c2)ccc1O.Cl	9	71%		
CN1CCN(Cc2ccc(C(=O)c3csc(S(N)(=O)=O)c3)cc2)CC1.Cl	4	90%		solubility [11]: 2000 µg/mL; pKa [3]: 9.32; logD [4]: 0.362; solubility [6]: 5000 µg/mL
CN(C)Cc1cc(C(=O)c2csc(S(N)(=O)=O)c2)ccc1O.Cl	6.4	59%		Ki (Carbonic anhydrase 2 [5]): 34.4 nM
CNCc1ccc(C(=O)c2csc(S(N)(=O)=O)c2)cc1.Cl	4.5	67%	13	
Cl.NS(=O)(=O)c1cc(S(=O)(=O)c2ccccc2CNCc2ccccn2)cs1	15	88%	88	Max IOP reduction (Oryctolagus cuniculus [7]): -6.5 mmHg
CCCCNCc1ccc(C(=O)c2csc(S(N)(=O)=O)c2)cc1.Cl	12	95%	68	pKa [3]: 9.32; logD [4]: 0.568; solubility [8]: 460 µg/mL; solubility [10]: 2400 µg/mL
CC(C)CCNCc1cccc(C(=O)c2csc(S(N)(=O)=O)c2)c1.Cl	9	82%		
CC(C)CNCc1cccc(C(=O)c2csc(S(N)(=O)=O)c2)c1.Cl	13	68%		Ki (Carbonic anhydrase 2 [5]): 14.5 nM
Cc1ccc(C(=O)c2csc(S(N)(=O)=O)c2)cc1	2	26%		
CC(C)CN(C)Cc1cc(C(=O)c2csc(S(N)(=O)=O)c2)ccc1O.Cl	9	58%		
CC(C)CN(C)Cc1cc(S(=O)(=O)c2csc(S(N)(=O)=O)c2)ccc1O.Cl	5	90%	26	
Cl.NS(=O)(=O)c1cc(C(=O)c2cccc(CN3CCOCC3)c2)cs1	5	90%		pKa [3]: 9.03; logD [4]: 1.11; Ki (Carbonic anhydrase 2 [5]): 10.8 nM; solubility [10]: 4800 µg/mL
CC(C)NCc1cccc(S(=O)(=O)c2csc(S(N)(=O)=O)c2)c1.Cl	22	71%		
CCN(CC)Cc1ccc(S(=O)(=O)c2csc(S(N)(=O)=O)c2)cc1O.Cl	16	84%		
CC(C)CNCc1ccc(S(=O)(=O)c2csc(S(N)(=O)=O)c2)cc1O	14			
CCN(CC)Cc1cc(C(=O)c2csc(S(N)(=O)=O)c2)ccc1O.Cl	7	55%	54	Ki (Carbonic anhydrase 2 [5]): 18.6 nM
COc1ccc(C(=O)c2csc(S(N)(=O)=O)c2)cc1	3.2	31%		

More lines, main results first:

IC50 (Carbonic anhydrase 2 [1]) [nM]	SMILES	Inhibition (Oryctolagus cuniculus [2])	Inhibition (Oryctolagus cuniculus [9]) [%]	also measured
2.1	NS(=O)(=O)c1cc(S(=O)(=O)c2cccc(O)c2)cs1	86%		
5	NS(=O)(=O)c1cc(S(=O)(=O)c2ccc(O)cc2)cs1	82%		pKa [3]: 9.2; Ki (Carbonic anhydrase 2 [5]): 8 nM
36	CC(C)(C)NCc1ccc(S(=O)(=O)c2csc(S(N)(=O)=O)c2)cc1.Cl	61%		pKa [3]: 9.3; logD [4]: -0.143; solubility [10]: 4500 µg/mL
2.5	COc1ccc(S(=O)(=O)c2coc(S(N)(=O)=O)c2)cc1	68% and 97%	95	pKa [3]: 6.32; logD [4]: 1.17
13	CC(C)CNCc1ccc(S(=O)(=O)c2csc(S(N)(=O)=O)c2)cc1.Cl	87%	63	Ki (Carbonic anhydrase 2 [5]): 6.5 nM
4.2	NS(=O)(=O)c1cc(S(=O)(=O)c2ccc(O)cc2)co1	54%	100	
29	CCCCNCc1ccc(S(=O)(=O)c2csc(S(N)(=O)=O)c2)cc1.Cl	87%	48	
8	Cl.NS(=O)(=O)c1cc(S(=O)(=O)c2ccc(CNCc3ccccn3)cc2)cs1	92%	75	
4.2	Cc1ccc(S(=O)(=O)c2coc(S(N)(=O)=O)c2)cc1	96%	36	
7	CN(C)Cc1cc(S(=O)(=O)c2coc(S(N)(=O)=O)c2)ccc1O.Cl	81%	78	Ki (Carbonic anhydrase 2 [5]): 2.34 nM and 4.9 nM
7.6	Cl.NS(=O)(=O)c1cc(S(=O)(=O)c2ccc(CN3CCOCC3)cc2)cs1	83%		pKa [3]: 8.84; logD [4]: 0.978; Ki (Carbonic anhydrase 2 [5]): 1.43 nM; solubility [8]: 850 µg/mL
10	CCN(CC)Cc1cc(S(=O)(=O)c2coc(S(N)(=O)=O)c2)ccc1O.Cl	82%	58	Ki (Carbonic anhydrase 2 [5]): 4 nM
2.5	NS(=O)(=O)c1cc(C(=O)c2ccc(O)cc2)cs1	83%		
45	COc1ccc(S(=O)(=O)c2csc(S(N)(=O)=O)c2)cc1	68%		pKa [3]: 8.78
3.2	Cc1ccc(S(=O)(=O)c2csc(S(N)(=O)=O)c2)cc1	86%		
2	COc1ccc(C(=O)c2coc(S(N)(=O)=O)c2)cc1	67%	13	
11	CN1CCN(Cc2ccc(S(=O)(=O)c3csc(S(N)(=O)=O)c3)cc2)CC1.Cl	92%	90	Inhibition (Oryctolagus cuniculus [12]): 29%; pKa [3]: 9.25; logD [4]: 0.38; solubility [8]: > 56000 µg/mL; solubility [10]: > 43000 µg/mL
9	CN(C)Cc1cc(S(=O)(=O)c2csc(S(N)(=O)=O)c2)ccc1O.Cl	57%	40	

Source: ChEMBL document CHEMBL1125318, “4-substituted thiophene- and furan-2-sulfonamides as topical carbonic anhydrase inhibitors” (J Med Chem, 1992)
